Data set [1] addresses T1, Estrogen receptor (Homo sapiens) (UniProt P03372).
T1 sequence (whole entry): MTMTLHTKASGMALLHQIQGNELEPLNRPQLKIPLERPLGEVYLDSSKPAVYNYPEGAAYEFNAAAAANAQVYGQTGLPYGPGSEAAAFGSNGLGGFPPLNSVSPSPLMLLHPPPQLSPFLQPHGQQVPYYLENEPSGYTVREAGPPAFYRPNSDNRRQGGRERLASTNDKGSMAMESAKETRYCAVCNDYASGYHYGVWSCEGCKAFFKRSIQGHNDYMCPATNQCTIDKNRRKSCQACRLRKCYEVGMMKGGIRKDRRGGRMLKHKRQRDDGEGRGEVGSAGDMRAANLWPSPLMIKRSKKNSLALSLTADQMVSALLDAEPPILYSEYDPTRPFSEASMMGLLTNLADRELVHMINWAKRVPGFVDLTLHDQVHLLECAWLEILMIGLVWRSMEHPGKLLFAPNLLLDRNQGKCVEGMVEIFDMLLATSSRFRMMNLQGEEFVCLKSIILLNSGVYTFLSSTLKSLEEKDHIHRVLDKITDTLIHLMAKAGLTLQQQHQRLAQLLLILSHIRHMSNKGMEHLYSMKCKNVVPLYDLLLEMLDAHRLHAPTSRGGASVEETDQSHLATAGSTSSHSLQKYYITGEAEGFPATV
The data set is described as follows: Relative binding affinity for estrogen receptor 1 (ER-alpha) of lamb uterine cytosol. Particulars: Ovis aries; target entry is the homologue from another species. Put shortly: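 Cytosol from frozen sheep (lamb) uteri in 0.05 M Tris-HCl, 0.25 M sucrose, 0.1% β-mercaptoethanol, pH 7.4. Incubated 3 h at 0°C with 2×10⁻⁹ M [6,7-3H]-estradiol and nine competitor concentrations. Bound and free separated by protamine sulfate precipitation. 50% displacement concentration from logit plot; RBA relative to estradiol = 100%; mean of at least two experiments.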

For data set [2], the target named is Estrogen receptor beta (Homo sapiens) (UniProt Q92731). Description: Relative binding affinity for estrogen receptor 2 (ER-beta). The method, boiled down: (§1)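 Incubated 3 h at 0°C with 2×10⁻⁹ M [3H]-estradiol plus nine competitor levels. Protamine sulfate separation, logit analysis of 50% displacement. RBA vs estradiol (100%); mean of at least two experiments.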

Data set [3] in a line: Relative binding affinity for purified estrogen receptor 1 (ER-alpha). Put shortly: as §1
Data set [4] can be described thus: Partition coefficient (logP). The class given is physicochemical. Particulars: octanol/water. The method, boiled down:
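Reversed-phase HPLC on a C-8 column. Capacity factors k' extrapolated to 100% aqueous component to give k'w; logPo/w = 0.13418 + 0.98452 log k'w.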

Chain of Estrogen receptor beta (Homo sapiens) (Q92731 whole entry): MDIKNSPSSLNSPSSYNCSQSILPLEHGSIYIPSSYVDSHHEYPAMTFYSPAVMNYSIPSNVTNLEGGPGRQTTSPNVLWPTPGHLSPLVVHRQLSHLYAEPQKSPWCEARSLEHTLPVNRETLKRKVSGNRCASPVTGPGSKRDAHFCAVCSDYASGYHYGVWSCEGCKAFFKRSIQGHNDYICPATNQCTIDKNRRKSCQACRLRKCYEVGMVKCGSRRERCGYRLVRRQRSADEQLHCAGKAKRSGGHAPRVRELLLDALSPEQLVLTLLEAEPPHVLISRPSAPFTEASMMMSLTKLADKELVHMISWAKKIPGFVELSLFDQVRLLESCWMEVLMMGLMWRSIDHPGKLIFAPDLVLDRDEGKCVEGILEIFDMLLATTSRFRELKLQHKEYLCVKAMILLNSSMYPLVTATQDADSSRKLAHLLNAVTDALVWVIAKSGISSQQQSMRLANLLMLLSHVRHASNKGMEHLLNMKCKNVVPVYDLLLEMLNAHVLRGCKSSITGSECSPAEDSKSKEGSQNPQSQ

The logP is a log measure of how a compound divides between an organic and an aqueous phase. Higher therefore signals higher lipophilicity. For the molecule `CCC(=C(c1ccc(O)cc1)c1ccc(O)cc1)c1ccccc1`, the RBA in data set [1] came to 6.8%; in data set [2], 101%; in data set [3], 47.5%. For the same molecule, the logP in data set [4] was determined as 4.4.

The values above are taken from ChEMBL document CHEMBL1139535, “Modification of the estrogenic properties of diphenols by the incorporation of ferrocene. Generation of antiproliferative effects in vitro” (J Med Chem, 2005).
